Experimental data: ChEMBL document CHEMBL1148939, “Montacin and cis-montacin, two new cytotoxic monotetrahydrofuran annonaceous acetogenins from Annona montana” (2004)
Values after ≈ are worked out from the molar mass of the structure shown.

Experiments:
A549 [1] = test: Cytotoxicity against human A549 cells after 3 days by SRB assay; assay type: functional; conditions: A549, 72 h, read-out: ED50 (the source's name)
Summary of the method: (§1)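 Cells were grown in RPMI-1640 with 25 mM HEPES, 0.25% NaHCO3, 10% FBS and kanamycin. Freshly trypsinized cells were seeded at 1500-7500 per well with compound from a DMSO-diluted stock and cultured for 3 days. Attached cells were fixed with cold 50% TCA, stained with 0.4% SRB, and the solubilized dye was read at 562 nm. ED50 is the concentration giving 50% growth reduction over 3 days.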

MCF7 [2] = test: Cytotoxicity against human MCF7 cells after 3 days by SRB assay; assay type: functional; conditions: MCF7, 72 h, read-out: ED50 (the source's name); summary of the method: as §1
HCT-8 [3] = test: Cytotoxicity against human HCT8 cells after 3 days by SRB assay; assay type: functional; conditions: HCT-8, 72 h, read-out: ED50 (the source's name); summary of the method: as §1
KB [4] = test: Cytotoxicity against human KB cells after 3 days by SRB assay; assay type: functional; conditions: 72 h, read-out: ED50 (the source's name); summary of the method: as §1
KB [5] = test: Cytotoxicity against human vincristine-resistant KB cells after 3 days by SRB assay; assay type: functional; conditions: 72 h, read-out: ED50 (the source's name); summary of the method: as §1
[6] = Cytotoxicity against human U87MG cells after 3 days by SRB assay; assay type: functional, U-87MG ATCC; conditions: U-87 MG, 72 h, read-out: ED50 (the source's name)
PC-3 [7] = test: Cytotoxicity against human PC3 cells after 3 days by SRB assay; assay type: functional; conditions: PC-3, 72 h, read-out: ED50 (the source's name); summary of the method: as §1
1A9 [8] = test: Cytotoxicity against human 1A9 cells after 3 days by SRB assay; assay type: functional; conditions: 1A9, 72 h, read-out: ED50 (the source's name); summary of the method: as §1
1A9/ptx-10 [9] = test: Cytotoxicity against human 1A9/PTX10 cells after 3 days by SRB assay; assay type: functional; conditions: 1A9/ptx-10, 72 h, read-out: ED50 (the source's name); summary of the method: as §1
1A9 [10] = test: Cytotoxicity against human 1A9 cells after 6 days by SRB assay; assay type: functional; conditions: 1A9, 144 h, read-out: ED50 (the source's name)
Summary of the method: (§2)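 Parent 1A9 ovarian cells or the PTX10 subline (mutated β-tubulin) were grown in RPMI-1640 with 25 mM HEPES, 0.25% NaHCO3, 10% FBS and kanamycin. Freshly trypsinized cells were seeded at 1500-7500 per well with DMSO-diluted compound, cultured for 6 days, and evaluated by SRB staining. Activity was expressed as ED50.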

1A9/ptx-10 [11] = test: Cytotoxicity against human 1A9/PTX10 cells after 6 days by SRB assay; assay type: functional; conditions: 1A9/ptx-10, 144 h, read-out: ED50 (the source's name); summary of the method: as §2
A549 [12] = test: Cytotoxicity against human A549 cells after 3 days by SRB assay in presence of Ca2+; assay type: functional; conditions: A549, 72 h, read-out: ED50 (the source's name)
Summary of the method: (§3)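 This is the 3-day SRB growth assay in RPMI-1640 with 10% FBS and 25 mM HEPES, with CaCl2 added to the bioassay as the Ca2+ source. Trypsinized cells were seeded at 1500-7500 per well with DMSO-diluted compound, then fixed with cold TCA, stained with 0.4% SRB and read at 562 nm. ED50 is the concentration causing 50% growth reduction.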

MCF7 [13] = test: Cytotoxicity against human MCF7 cells after 3 days by SRB assay in presence of Ca2+; assay type: functional; conditions: MCF7, 72 h, read-out: ED50 (the source's name); summary of the method: as §3
HCT-8 [14] = test: Cytotoxicity against human HCT8 cells after 3 days by SRB assay in presence of Ca2+; assay type: functional; conditions: HCT-8, 72 h, read-out: ED50 (the source's name); summary of the method: as §3
KB [15] = test: Cytotoxicity against human KB cells after 3 days by SRB assay in presence of Ca2+; assay type: functional; conditions: 72 h, read-out: ED50 (the source's name); summary of the method: as §3
KB [16] = test: Cytotoxicity against human vincristine-resistant KB cells after 3 days by SRB assay in presence of Ca2+; assay type: functional; conditions: 72 h, read-out: ED50 (the source's name); summary of the method: as §3
[17] = Cytotoxicity against human U87MG cells after 3 days by SRB assay in presence of Ca2+; assay type: functional, U-87MG ATCC; conditions: U-87 MG, 72 h, read-out: ED50 (the source's name)
PC-3 [18] = test: Cytotoxicity against human PC3 cells after 3 days by SRB assay in presence of Ca2+; assay type: functional; conditions: PC-3, 72 h, read-out: ED50 (the source's name); summary of the method: as §3
1A9 [19] = test: Cytotoxicity against human 1A9 cells after 3 days by SRB assay in presence of Ca2+; assay type: functional; conditions: 1A9, 72 h, read-out: ED50 (the source's name); summary of the method: as §3
1A9/ptx-10 [20] = test: Cytotoxicity against human 1A9/PTX10 cells after 3 days by SRB assay in presence of Ca2+; assay type: functional; conditions: 1A9/ptx-10, 72 h, read-out: ED50 (the source's name); summary of the method: as §3
1A9 [21] = test: Cytotoxicity against human 1A9 cells after 6 days by SRB assay in presence of Ca2+; assay type: functional; conditions: 1A9, 144 h, read-out: ED50 (the source's name)
Summary of the method: (§4)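 1A9 ovarian cells or the β-tubulin-mutant PTX10 subline were grown in RPMI-1640 with 10% FBS and 25 mM HEPES. CaCl2 was included in the bioassay as the Ca2+ source. Cells were seeded at 1500-7500 per well with DMSO-diluted compound and cultured for 6 days before SRB staining. The read-out was ED50.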

1A9/ptx-10 [22] = test: Cytotoxicity against human 1A9/PTX10 cells after 6 days by SRB assay in presence of Ca2+; assay type: functional; conditions: 1A9/ptx-10, 144 h, read-out: ED50 (the source's name); summary of the method: as §4
SK-MEL-2 [23] = test: Cytotoxicity against human SK-MEL-2 cells after 3 days by SRB assay; assay type: functional; conditions: SK-MEL-2, 72 h, read-out: ED50 (the source's name); summary of the method: as §1
[24] = Cytotoxicity against human CAKI cells after 3 days by SRB assay; assay type: functional; conditions: 72 h, read-out: ED50 (the source's name); summary of the method: as §1
SK-MEL-2 [25] = test: Cytotoxicity against human SK-MEL-2 cells after 3 days by SRB assay in presence of Ca2+; assay type: functional; conditions: SK-MEL-2, 72 h, read-out: ED50 (the source's name); summary of the method: as §3
[26] = Cytotoxicity against human CAKI cells after 3 days by SRB assay in presence of Ca2+; assay type: functional; conditions: 72 h, read-out: ED50 (the source's name); summary of the method: as §3

Row | SMILES | EC50 (A549 [1]) | EC50 (MCF7 [2]) | EC50 (HCT-8 [3]) | EC50 (KB [4]) | EC50 (KB [5]) | EC50 [6] | EC50 (PC-3 [7]) | EC50 (1A9 [8]) | EC50 (1A9/ptx-10 [9]) | EC50 (1A9 [10]) | EC50 (1A9/ptx-10 [11]) | EC50 (A549 [12]) | EC50 (MCF7 [13]) | EC50 (HCT-8 [14]) | EC50 (KB [15]) | EC50 (KB [16]) | EC50 [17] | EC50 (PC-3 [18]) | EC50 (1A9 [19]) | EC50 (1A9/ptx-10 [20]) | further results
1 | CCCCCCC[C@@H](O)[C@H]1CC[C@@H]([C@@H](O)CCCCCCCCCC[C@@H](O)CC(=O)CC[C@@H](O)CC2=C[C@H](C)OC2=O)O1 | 6 µg/mL (≈ 9.82 µM) | 6.7 µg/mL (≈ 11 µM) | 12.9 µg/mL (≈ 21.1 µM) | 7.7 µg/mL (≈ 12.6 µM) | 13.4 µg/mL (≈ 21.9 µM) | 15 µg/mL (≈ 24.6 µM) | 11.9 µg/mL (≈ 19.5 µM) | 3.6 µg/mL (≈ 5.89 µM) | 5.9 µg/mL (≈ 9.66 µM) | 0.54 µg/mL (≈ 0.884 µM) | 1.8 µg/mL (≈ 2.95 µM) | 5.5 µg/mL | 6.4 µg/mL | 11.7 µg/mL | 8.2 µg/mL | 13.8 µg/mL | 14.3 µg/mL | 12.1 µg/mL | 2 µg/mL | 5.3 µg/mL | EC50 (1A9 [21]): 0.13 µg/mL; EC50 (1A9/ptx-10 [22]): 0.11 µg/mL
2 | CCCCCCC[C@H](O)[C@@H]1CC[C@@H]([C@@H](O)CCCCCCCCCC[C@H](O)CC(=O)CC[C@@H](O)CC2=C[C@H](C)OC2=O)O1 [MONTACIN] | 12.9 µg/mL (≈ 21.1 µM) | 10 µg/mL (≈ 16.4 µM) | 16.5 µg/mL (≈ 27 µM) | 16.6 µg/mL (≈ 27.2 µM) | > 20 µg/mL | > 20 µg/mL | > 20 µg/mL | > 10 µg/mL | > 10 µg/mL | 6.7 µg/mL (≈ 11 µM) | 7.9 µg/mL (≈ 12.9 µM) | 7.4 µg/mL | 5.5 µg/mL | 12.3 µg/mL | 9.1 µg/mL | 13.9 µg/mL | 14.2 µg/mL | 14.2 µg/mL | 6.7 µg/mL | 7.5 µg/mL | EC50 (SK-MEL-2 [23]): 11.2 µg/mL (≈ 18.3 µM); EC50 [24]: > 20 µg/mL; EC50 (SK-MEL-2 [25]): 13.3 µg/mL; EC50 [26]: 14.2 µg/mL; EC50 (1A9 [21]): 4.5 µg/mL; EC50 (1A9/ptx-10 [22]): 2.8 µg/mL
